# Several values for one entry are separate records, joined by “and”; a condition that tells them apart may be missing. Equal values may be shown once.
# What was measured:
# HEK-293T = test: Multiplex assay against HEK293T; assay type: toxicity, cell-based; details: human, number of replicates 2
# Outline: (§1)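 On a CQ1 microscope at 37°C and 5% CO2, live cells were imaged after compound addition. They had been stained at seeding with Hoechst33342, BioTracker Green Microtubule Cytoskeleton Dye, MitoTracker Red and Annexin V Alexa Fluor 680. CellPathfinder machine-learning gating assigned cells to Hoechst high-intensity objects or normal cells, normal cells to healthy, pyknosed or fragmented nuclei, and pyknosed cells to mitotic or apoptotic. Tubulin, mitochondrial-mass and membrane-permeability phenotypes are per cents of healthy-nucleus cells.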
# U2OS = test: Multiplex assay against U2OS; assay type: toxicity, cell-based; details: human, number of replicates 2; outline: as §1
# [1] = 24 h, 1 µM, compound concentration 1 uM
# [2] = 24 h, 10 µM, compound concentration 10 uM
# [3] = 48 h, 1 µM, compound concentration 1 uM
# [4] = 48 h, 10 µM, compound concentration 10 uM
# [5] = 12 h, 1 µM, compound concentration 1 uM
# [6] = 12 h, 10 µM, compound concentration 10 uM
smiles,measurement,setting,value
N[C@@H]1c2cccnc2[C@H](OC(=O)N2CCC(n3c(=O)[nH]c4ncccc43)CC2)CC[C@H]1c1cccc(F)c1F [RIMEGEPANT],Population Pyknosed Nuclei (%),HEK-293T; [1],17% and 7%
same,Population Tubulin-Different-Phenotype (%),HEK-293T; [1],18% and 20%
same,Total Cell Count,HEK-293T; [1],820 and 1035
same,Population Apoptotic (%),HEK-293T; [2],48% and 36%
same,Population Fragmented Nuclei (%),HEK-293T; [2],9% and 8%
same,Population Healthy Nuclei (%),HEK-293T; [2],84% and 83%
same,Population Hoechst High Intensity Objects (%),HEK-293T; [2],8%
same,Population Membrane Permeable-Phenotype (%),HEK-293T; [2],5% and 2%
same,Population Mitotic Cells (%),HEK-293T; [2],51% and 63%
same,Population Normal (%),HEK-293T; [2],91%
same,Population Pyknosed Nuclei (%),HEK-293T; [2],6% and 7%
same,Population Tubulin-Different-Phenotype (%),HEK-293T; [2],91% and 67%
same,Total Cell Count,HEK-293T; [2],709 and 978
same,Population Apoptotic (%),HEK-293T; [3],26% and 9%
same,Population Fragmented Nuclei (%),HEK-293T; [3],12% and 16%
same,Population Healthy Nuclei (%),HEK-293T; [3],82% and 80%
same,Population Hoechst High Intensity Objects (%),HEK-293T; [3],7% and 8%
same,Population Membrane Permeable-Phenotype (%),HEK-293T; [3],4% and 5%
same,Population Mitochondria Different-Phenotype (%),HEK-293T; [3],0%
same,Population Mitotic Cells (%),HEK-293T; [3],73% and 90%
same,Population Normal (%),HEK-293T; [3],92% and 91%
same,Population Pyknosed Nuclei (%),HEK-293T; [3],4% and 2%
same,Population Tubulin-Different-Phenotype (%),HEK-293T; [3],7% and 8%
same,Total Cell Count,HEK-293T; [3],2054 and 2768
same,Population Apoptotic (%),HEK-293T; [4],34% and 14%
same,Population Fragmented Nuclei (%),HEK-293T; [4],14%
same,Population Healthy Nuclei (%),HEK-293T; [4],82%
same,Population Hoechst High Intensity Objects (%),HEK-293T; [4],8% and 10%
same,Population Membrane Permeable-Phenotype (%),HEK-293T; [4],6%
same,Population Mitochondria Different-Phenotype (%),HEK-293T; [4],9% and 1%
same,Population Mitotic Cells (%),HEK-293T; [4],65% and 85%
same,Population Normal (%),HEK-293T; [4],91% and 89%
same,Population Pyknosed Nuclei (%),HEK-293T; [4],2% and 3%
same,Population Tubulin-Different-Phenotype (%),HEK-293T; [4],83% and 44%
same,Total Cell Count,HEK-293T; [4],1243 and 2004
same,Population Apoptotic (%),U2OS; [5],40% and 54%
same,Population Fragmented Nuclei (%),U2OS; [5],11% and 5%
same,Population Healthy Nuclei (%),U2OS; [5],79% and 84%
same,Population Hoechst High Intensity Objects (%),U2OS; [5],0%
same,Population Membrane Permeable-Phenotype (%),U2OS; [5],0% and 4%
same,Population Mitochondria Different-Phenotype (%),U2OS; [5],0% and 1%
same,Population Mitotic Cells (%),U2OS; [5],60% and 45%
same,Population Normal (%),U2OS; [5],100%
same,Population Pyknosed Nuclei (%),U2OS; [5],9%
same,Population Tubulin-Different-Phenotype (%),U2OS; [5],90% and 65%
same,Population Apoptotic (%),U2OS; [6],60% and 51%
same,Population Fragmented Nuclei (%),U2OS; [6],0% and 5%
same,Population Healthy Nuclei (%),U2OS; [6],88% and 83%
same,Population Hoechst High Intensity Objects (%),U2OS; [6],0%
same,Population Membrane Permeable-Phenotype (%),U2OS; [6],0% and 8%
same,Population Mitochondria Different-Phenotype (%),U2OS; [6],8% and 11%
same,Population Mitotic Cells (%),U2OS; [6],40% and 48%
same,Population Normal (%),U2OS; [6],100%
same,Population Pyknosed Nuclei (%),U2OS; [6],11% and 10%
same,Population Tubulin-Different-Phenotype (%),U2OS; [6],37% and 34%
same,Population Apoptotic (%),U2OS; [1],50% and 57%
same,Population Fragmented Nuclei (%),U2OS; [1],7% and 3%
same,Population Healthy Nuclei (%),U2OS; [1],82% and 86%
same,Population Hoechst High Intensity Objects (%),U2OS; [1],0%
same,Population Membrane Permeable-Phenotype (%),U2OS; [1],2% and 4%
same,Population Mitochondria Different-Phenotype (%),U2OS; [1],0% and 2%
same,Population Mitotic Cells (%),U2OS; [1],50% and 42%
same,Population Normal (%),U2OS; [1],100%
same,Population Pyknosed Nuclei (%),U2OS; [1],10% and 9%
same,Population Tubulin-Different-Phenotype (%),U2OS; [1],87% and 71%
same,Population Apoptotic (%),U2OS; [2],66% and 76%
same,Population Fragmented Nuclei (%),U2OS; [2],8% and 3%
same,Population Healthy Nuclei (%),U2OS; [2],79% and 89%
same,Population Hoechst High Intensity Objects (%),U2OS; [2],0%
same,Population Membrane Permeable-Phenotype (%),U2OS; [2],0% and 6%
same,Population Mitochondria Different-Phenotype (%),U2OS; [2],10% and 16%
same,Population Mitotic Cells (%),U2OS; [2],33% and 24%
same,Population Normal (%),U2OS; [2],100%
same,Population Pyknosed Nuclei (%),U2OS; [2],12% and 6%
same,Population Tubulin-Different-Phenotype (%),U2OS; [2],28% and 27%
same,Population Apoptotic (%),U2OS; [3],61% and 62%
same,Population Fragmented Nuclei (%),U2OS; [3],8% and 3%
same,Population Healthy Nuclei (%),U2OS; [3],77% and 89%
same,Population Hoechst High Intensity Objects (%),U2OS; [3],0%
same,Population Membrane Permeable-Phenotype (%),U2OS; [3],1%
same,Population Mitochondria Different-Phenotype (%),U2OS; [3],2% and 1%
same,Population Mitotic Cells (%),U2OS; [3],38% and 37%
same,Population Normal (%),U2OS; [3],100%
same,Population Pyknosed Nuclei (%),U2OS; [3],14% and 7%
same,Population Tubulin-Different-Phenotype (%),U2OS; [3],94% and 84%
same,Population Apoptotic (%),U2OS; [4],53% and 70%
same,Population Fragmented Nuclei (%),U2OS; [4],3%
same,Population Healthy Nuclei (%),U2OS; [4],73% and 86%
same,Population Hoechst High Intensity Objects (%),U2OS; [4],0%
same,Population Membrane Permeable-Phenotype (%),U2OS; [4],4% and 3%
same,Population Mitochondria Different-Phenotype (%),U2OS; [4],2% and 9%
same,Population Mitotic Cells (%),U2OS; [4],46% and 29%
same,Population Normal (%),U2OS; [4],100%
same,Population Pyknosed Nuclei (%),U2OS; [4],22% and 9%
same,Population Tubulin-Different-Phenotype (%),U2OS; [4],30% and 33%

# From ChEMBL document CHEMBL5303300, “EUbOPEN Chemogenomics Library - Multiplex” (2023)
